From ChEMBL document CHEMBL1795313, “Synthesis and antimicrobial activities of hexahydroimidazo[1,5-a]pyridinium bromides with varying benzyl substituents” (Eur J Med Chem, 2011)

Experiments:
[1] = Acute toxicity in po dosed Swiss albino mouse after 24 hrs; assay type: organism-based; details: in vivo
Summary of the method: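 Mice dosed orally, 5 male and 5 female per group; limit test at 2000 mg/kg, plus classical LD50 test; toxic responses and deaths recorded over 24 h; LD50 derived from lethality.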

[2] = system: Staphylococcus aureus; assay: Antimicrobial activity against Staphylococcus aureus 6538/P after 18 hrs by microdilution method; assay type: functional
Summary of the method: (§1)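 Broth microdilution per NCCLS M7-A4. Stocks kept on nutrient agar at 4 °C. Overnight cultures in double-strength Mueller-Hinton broth, adjusted to 10⁸ cfu/mL against McFarland 0.5. Compounds serially diluted in sterile distilled water (400 down to 0.78). Incubated at 37 °C for 18 h. MIC taken as the first well without turbidity. Wells without organism and water/medium growth controls included.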

[3] = system: Staphylococcus epidermidis; assay: Antimicrobial activity against Staphylococcus epidermidis ATCC 12228 after 18 hrs by microdilution method; assay type: functional; summary of the method: as §1
[4] = system: Bacillus cereus; assay: Antimicrobial activity against Bacillus cereus CCM 99 after 18 hrs by microdilution method; assay type: functional
Summary of the method: (§2)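 NCCLS M7-A4 broth microdilution. Two-fold series from 400 to 0.78 made in sterile distilled water. Overnight bacteria in double-strength Mueller-Hinton broth, adjusted to 10⁸ cfu/mL (McFarland 0.5). Incubated 37 °C, 18 h. MIC taken as the first well without turbidity. Medium-only and water-plus-medium controls.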

[5] = system: Micrococcus luteus; assay: Antimicrobial activity against Micrococcus luteus ATCC 9341 after 18 hrs by microdilution method; assay type: functional; summary of the method: as §2
[6] = system: Proteus vulgaris; assay: Antimicrobial activity against Proteus vulgaris ATCC 6897 after 18 hrs by microdilution method; assay type: functional; summary of the method: as §2
[7] = system: Escherichia coli; assay: Antimicrobial activity against Escherichia coli ATCC 8739 after 18 hrs by microdilution method; assay type: functional; summary of the method: as §1
[8] = system: Salmonella typhimurium; assay: Antimicrobial activity against Salmonella Typhimurium CCM 5445 after 18 hrs by microdilution method; assay type: functional, Salmonella enterica subsp. enterica serovar Typhimurium; summary of the method: as §2
[9] = system: Klebsiella pneumoniae; assay: Antimicrobial activity against Klebsiella pneumoniae CCM 2318 after 18 hrs by microdilution method; assay type: functional; summary of the method: as §2
[10] = system: Candida albicans; assay: Antifungal activity against Candida albicans ATCC 10231 after 18 hrs by microdilution method; assay type: functional
Summary of the method: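 Yeast broth microdilution per NCCLS M27-A. Stock kept on potato dextrose agar at 4 °C. Suspension in double-strength yeast glucose broth, adjusted to 10⁸ cfu/mL by McFarland 0.5. Water-based twofold series (400 down to 0.78) used. Incubated at 37 °C for 18 h. MIC is the lowest concentration with no visible turbidity.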

[11] = system: Pichia kudriavzevii; assay: Antifungal activity against Candida krusei ATCC 6258 after 18 hrs by microdilution method; assay type: functional
Summary of the method: as §2, with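 “M27-A” for “M7-A4”, “microdilution for yeast.” for “microdilution.”, “Inoculum” for “Overnight bacteria”, “yeast glucose” for “Mueller-Hinton”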

[12] = Salmonella enterica, CCM 5445, 18 h

Compound: Cc1cc(C)c(C[N+]2=CN3CCCCC3C2)c(C)c1.[Br-] (centres undefined)
- LD50 at 24 h [1]: 758 mg/kg
- MIC [2]: 50 µg/mL
- MIC ([3]; ATCC 12228, 18 h): 25 µg/mL
- MIC ([4]; CCM 99, 18 h): 200 µg/mL
- MIC ([5]; ATCC 9341, 18 h): 6.25 µg/mL
- MIC ([6]; ATCC 6897, 18 h): 50 µg/mL
- MIC ([7]; ATCC 8739, 18 h): 200 µg/mL
- MIC [8, 12]: 100 µg/mL
- MIC ([9]; CCM 2318, 18 h): 200 µg/mL
- MIC ([10]; ATCC 10231, 18 h): 50 µg/mL
- MIC ([11]; ATCC 6258, 18 h): 12.5 µg/mL

Compound: Cc1c(C)c(C)c(C[N+]2=CN3CCCCC3C2)c(C)c1C.[Br-] (centres undefined)
- LD50 at 24 h [1]: 1110 mg/kg
- MIC [2]: 25 µg/mL
- MIC ([3]; ATCC 12228, 18 h): 3.12 µg/mL
- MIC ([4]; CCM 99, 18 h): 12.5 µg/mL
- MIC ([5]; ATCC 9341, 18 h): 12.5 µg/mL
- MIC ([6]; ATCC 6897, 18 h): 6.25 µg/mL
- MIC ([7]; ATCC 8739, 18 h): 12.5 µg/mL
- MIC [8, 12]: 12.5 µg/mL
- MIC ([9]; CCM 2318, 18 h): 50 µg/mL
- MIC ([10]; ATCC 10231, 18 h): 50 µg/mL
- MIC ([11]; ATCC 6258, 18 h): 3.12 µg/mL

Compound: FC(F)(F)c1ccc(C[N+]2=CN3CCCCC3C2)cc1.[Br-] (centres undefined)
- LD50 at 24 h [1]: 824 mg/kg
- MIC [2]: 1.56 µg/mL
- MIC ([3]; ATCC 12228, 18 h): 0.78 µg/mL
- MIC ([4]; CCM 99, 18 h): 3.12 µg/mL
- MIC ([5]; ATCC 9341, 18 h): 0.78 µg/mL
- MIC ([6]; ATCC 6897, 18 h): 6.25 µg/mL
- MIC ([7]; ATCC 8739, 18 h): 0.78 µg/mL
- MIC [8, 12]: 0.78 µg/mL
- MIC ([9]; CCM 2318, 18 h): 12.5 µg/mL
- MIC ([10]; ATCC 10231, 18 h): 0.78 µg/mL
- MIC ([11]; ATCC 6258, 18 h): 0.78 µg/mL

Compound: Cc1cc(C)c(C)c(C[N+]2=CN3CCCCC3C2)c1C.[Br-] (centres undefined)
- LD50 at 24 h [1]: 1950 mg/kg
- MIC [2]: 50 µg/mL
- MIC ([3]; ATCC 12228, 18 h): 6.25 µg/mL
- MIC ([4]; CCM 99, 18 h): 100 µg/mL
- MIC ([5]; ATCC 9341, 18 h): 12.5 µg/mL
- MIC ([6]; ATCC 6897, 18 h): 6.25 µg/mL
- MIC ([7]; ATCC 8739, 18 h): 50 µg/mL
- MIC [8, 12]: 50 µg/mL
- MIC ([9]; CCM 2318, 18 h): 200 µg/mL
- MIC ([10]; ATCC 10231, 18 h): 50 µg/mL
- MIC ([11]; ATCC 6258, 18 h): 6.25 µg/mL

Compound: Clc1ccc(C[N+]2=CN3CCCCC3C2)c(Cl)c1.[Br-] (centres undefined)
- LD50 at 24 h [1]: 1890 mg/kg
- MIC [2]: 0.78 µg/mL
- MIC ([3]; ATCC 12228, 18 h): 0.78 µg/mL
- MIC ([4]; CCM 99, 18 h): 3.12 µg/mL
- MIC ([5]; ATCC 9341, 18 h): 0.78 µg/mL
- MIC ([6]; ATCC 6897, 18 h): 1.56 µg/mL
- MIC ([7]; ATCC 8739, 18 h): 3.12 µg/mL
- MIC [8, 12]: 0.78 µg/mL
- MIC ([9]; CCM 2318, 18 h): 12.5 µg/mL
- MIC ([10]; ATCC 10231, 18 h): 0.78 µg/mL
- MIC ([11]; ATCC 6258, 18 h): 0.78 µg/mL

Compound: Fc1c(F)c(F)c(C[N+]2=CN3CCCCC3C2)c(F)c1F.[Br-] (centres undefined)
- LD50 at 24 h [1]: 978 mg/kg
- MIC [2]: 3.12 µg/mL
- MIC ([3]; ATCC 12228, 18 h): 0.78 µg/mL
- MIC ([4]; CCM 99, 18 h): 6.25 µg/mL
- MIC ([5]; ATCC 9341, 18 h): 0.78 µg/mL
- MIC ([6]; ATCC 6897, 18 h): 12.5 µg/mL
- MIC ([7]; ATCC 8739, 18 h): 25 µg/mL
- MIC [8, 12]: 25 µg/mL
- MIC ([9]; CCM 2318, 18 h): 12.5 µg/mL
- MIC ([10]; ATCC 10231, 18 h): 12.5 µg/mL
- MIC ([11]; ATCC 6258, 18 h): 3.12 µg/mL

Compound: Clc1ccc(C[N+]2=CN3CCCCC3C2)cc1.[Br-] (centres undefined)
- LD50 at 24 h [1]: > 2000 mg/kg
- MIC [2]: 1.56 µg/mL
- MIC ([3]; ATCC 12228, 18 h): 0.78 µg/mL
- MIC ([4]; CCM 99, 18 h): 3.12 µg/mL
- MIC ([5]; ATCC 9341, 18 h): 0.78 µg/mL
- MIC ([6]; ATCC 6897, 18 h): 6.25 µg/mL
- MIC ([7]; ATCC 8739, 18 h): 3.12 µg/mL
- MIC [8, 12]: 0.78 µg/mL
- MIC ([9]; CCM 2318, 18 h): 12.5 µg/mL
- MIC ([10]; ATCC 10231, 18 h): 0.78 µg/mL
- MIC ([11]; ATCC 6258, 18 h): 0.78 µg/mL

Compound: Cc1ccc(C[N+]2=CN3CCCCC3C2)cc1.[Br-] (centres undefined)
- LD50 at 24 h [1]: > 2000 mg/kg
- MIC [2]: 3.12 µg/mL
- MIC ([3]; ATCC 12228, 18 h): 1.56 µg/mL
- MIC ([4]; CCM 99, 18 h): < 0.78 µg/mL
- MIC ([5]; ATCC 9341, 18 h): 6.25 µg/mL
- MIC ([6]; ATCC 6897, 18 h): 6.25 µg/mL
- MIC ([7]; ATCC 8739, 18 h): 0.78 µg/mL
- MIC [8, 12]: 50 µg/mL
- MIC ([9]; CCM 2318, 18 h): 0.78 µg/mL
- MIC ([10]; ATCC 10231, 18 h): 3.12 µg/mL
- MIC ([11]; ATCC 6258, 18 h): 0.78 µg/mL

Compound: Cc1cc(C)c(CN2C=[N+](Cc3c(C)cc(C)cc3C)C3CCCCC32)c(C)c1.[Cl-] (centres undefined)
- MIC [2]: 100 µg/mL
- MIC ([3]; ATCC 12228, 18 h): 1600 µg/mL
- MIC ([7]; ATCC 8739, 18 h): 1600 µg/mL
- MIC ([10]; ATCC 10231, 18 h): 1600 µg/mL

Compound: NYSTATIN
- MIC [10]: 6.25 µg/mL
- MIC [11]: 3.12 µg/mL

Compound: CC(C)(C)c1ccc(C[N+]2=CN3CCCCC3C2)cc1.[Br-] (centres undefined)
- LD50 at 24 h [1]: 838 mg/kg
- MIC [2]: 100 µg/mL
- MIC ([3]; ATCC 12228, 18 h): 100 µg/mL
- MIC ([4]; CCM 99, 18 h): 200 µg/mL
- MIC ([5]; ATCC 9341, 18 h): 12.5 µg/mL
- MIC ([6]; ATCC 6897, 18 h): 50 µg/mL
- MIC ([7]; ATCC 8739, 18 h): 200 µg/mL
- MIC [8, 12]: 100 µg/mL
- MIC ([9]; CCM 2318, 18 h): 200 µg/mL
- MIC ([10]; ATCC 10231, 18 h): 25 µg/mL
- MIC ([11]; ATCC 6258, 18 h): 50 µg/mL

Compound: Cc1cc(C)c(C[n+]2cn(C)c3ccccc32)c(C)c1.[Cl-]
- MIC [2]: 1600 µg/mL
- MIC ([3]; ATCC 12228, 18 h): 1600 µg/mL
- MIC ([7]; ATCC 8739, 18 h): 1600 µg/mL
- MIC ([10]; ATCC 10231, 18 h): 1600 µg/mL

Compound: C1=[N+](Cc2ccccc2)CC2CCCCN12.[Br-] (centres undefined)
- LD50 at 24 h [1]: 907 mg/kg
- MIC [2]: 100 µg/mL
- MIC ([3]; ATCC 12228, 18 h): 50 µg/mL
- MIC ([4]; CCM 99, 18 h): > 400 µg/mL
- MIC ([5]; ATCC 9341, 18 h): 3.12 µg/mL
- MIC ([6]; ATCC 6897, 18 h): > 400 µg/mL
- MIC ([7]; ATCC 8739, 18 h): > 400 µg/mL
- MIC [8, 12]: > 400 µg/mL
- MIC ([9]; CCM 2318, 18 h): > 400 µg/mL
- MIC ([10]; ATCC 10231, 18 h): > 400 µg/mL
- MIC ([11]; ATCC 6258, 18 h): > 400 µg/mL

Compound: GENTAMICIN
- MIC [2]: 3.12 µg/mL
- MIC [3]: 1.56 µg/mL
- MIC [4]: 6.25 µg/mL
- MIC [5]: 1.56 µg/mL
- MIC [6]: 0.78 µg/mL
- MIC [7]: 3.12 µg/mL
- MIC ([8]; Salmonella enterica subsp. enterica serovar Typhimurium): 6.25 µg/mL
- MIC [9]: 25 µg/mL

Compound: N#Cc1ccc(C[N+]2=CN3CCCCC3C2)cc1.[Br-] (centres undefined)
- LD50 at 24 h [1]: > 2000 mg/kg
- MIC [2]: 1.56 µg/mL
- MIC ([3]; ATCC 12228, 18 h): 1.56 µg/mL
- MIC ([4]; CCM 99, 18 h): 3.12 µg/mL
- MIC ([5]; ATCC 9341, 18 h): 0.78 µg/mL
- MIC ([6]; ATCC 6897, 18 h): 6.25 µg/mL
- MIC ([7]; ATCC 8739, 18 h): 0.78 µg/mL
- MIC [8, 12]: 0.78 µg/mL
- MIC ([9]; CCM 2318, 18 h): 12.5 µg/mL
- MIC ([10]; ATCC 10231, 18 h): 0.78 µg/mL
- MIC ([11]; ATCC 6258, 18 h): 0.78 µg/mL
